# Laboratory results: ChEMBL document CHEMBL1641400, “Synthesis of essramycin and comparison of its antibacterial activity” (J Nat Prod, 2010)
# Active and inactive are the calls of the source. No cut-off for these calls is given here.
# Key:
# [1] = Kinetic solubility in phosphate buffer at pH 7.4; format: physicochemical
# [2] = Thermodynamic solubility in phosphate buffer at pH 7.4 after 72 hrs; format: physicochemical; conditions: read-out: Therm_solubility
# [3] = Protein binding in LB assay broth (above 30 kDa) by ultra filtration method; format: ADME; conditions: read-out: PB (converted)
# [4] = Kinetic solubility in water; format: physicochemical
# [5] = Thermodynamic solubility in water after 72 hrs; format: physicochemical; conditions: read-out: Therm_solubility
# Staphylococcus aureus [6] = assay: Antibacterial activity against methicillin-susceptible Staphylococcus aureus ATCC 25923 up to 64 ug/ml after 24 hrs by broth dilution assay; format: functional, organism-based
# In short: (§1)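 Triplicate broth microdilution in LB and MH broths. Overnight LB cultures were diluted 40-fold into fresh broth and shaken 1 h at 37 °C to mid-log (OD600 ≈ 0.6). They were then diluted to 5 × 10⁵ cfu/mL into 2-fold serial dilutions from 64 to 0.03 µg/mL (≤1.28% DMSO) and held 24 h at 37 °C. MIC is the lowest concentration with no visible growth. Tetracycline, vancomycin and colistin served as positive controls.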
# Enterococcus faecalis [7] = assay: Antibacterial activity against Enterococcus faecalis VanB ATCC 51299 up to 64 ug/ml after 24 hrs by broth dilution assay; format: functional, organism-based; in short: as §1
# Escherichia coli [8] = assay: Antibacterial activity against Escherichia coli ATCC 25922 up to 64 ug/ml after 24 hrs by broth dilution assay; format: functional, organism-based; in short: as §1
# Klebsiella pneumoniae [9] = assay: Antibacterial activity against Klebsiella pneumoniae ATCC 700603 up to 64 ug/ml after 24 hrs by broth dilution assay; format: functional, organism-based; in short: as §1
# Pseudomonas aeruginosa [10] = assay: Antibacterial activity against Meropenem-resistant Pseudomonas aeruginosa up to 64 ug/ml after 24 hrs by broth dilution assay; format: functional, organism-based
# In short: (§2)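 Triplicate broth microdilution in LB and in MH broth. Overnight LB cultures diluted 40-fold into fresh broth, shaken 1 h at 37 °C to mid-log (OD600 ≈ 0.6), then diluted to 5 × 10⁵ cfu/mL. Added to 2-fold serial dilutions, 64 to 0.03 µg/mL, with DMSO at most 1.28%. Incubated 24 h at 37 °C; MIC is the lowest concentration with no visible growth. Tetracycline, vancomycin and colistin served as positive controls.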
# Acinetobacter baumannii [11] = assay: Antibacterial activity against Meropenem-resistant Acinetobacter baumannii up to 64 ug/ml after 24 hrs by broth dilution assay; format: functional, organism-based; in short: as §2
# Staphylococcus aureus [12] = assay: Antibacterial activity against methicillin-susceptible Staphylococcus aureus ATCC 25923 after 24 hrs by disc diffusion assay; format: functional, organism-based
# In short: (§3)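 LB broth cultures were grown to mid-log (OD600 ≈ 0.6) as for broth MIC and streaked as lawns on LB agar. Sterile filter paper discs were loaded with 10 µL of 2-fold serial dilutions (32 to 1 µg/mL) and placed on the lawns. Inhibition zones were measured after 24 h at 37 °C.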
# Enterococcus faecalis [13] = assay: Antibacterial activity against Enterococcus faecalis VanB ATCC 51299 after 24 hrs by disc diffusion assay; format: functional, organism-based; in short: as §3
# Escherichia coli [14] = assay: Antibacterial activity against Escherichia coli ATCC 25922 after 24 hrs by disc diffusion assay; format: functional, organism-based; in short: as §3
# Klebsiella pneumoniae [15] = assay: Antibacterial activity against Klebsiella pneumoniae ATCC 700603 after 24 hrs by disc diffusion assay; format: functional, organism-based; in short: as §3
# Pseudomonas aeruginosa [16] = assay: Antibacterial activity against Meropenem-resistant Pseudomonas aeruginosa after 24 hrs by disc diffusion assay; format: functional, organism-based
# In short: (§4)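 LB-broth overnight cultures diluted 40-fold into fresh LB, shaken 1 h at 37 °C, to mid-log (OD600 ≈ 0.6). Lawn streaked on LB agar. Sterile filter-paper discs loaded with 10 µL of 2-fold serial dilutions, 32 to 1 µg/mL. Discs placed on plates, 24 h at 37 °C, then zone of inhibition measured.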
# Acinetobacter baumannii [17] = assay: Antibacterial activity against Meropenem-resistant Acinetobacter baumannii after 24 hrs by disc diffusion assay; format: functional, organism-based; in short: as §4
# Staphylococcus aureus [18] = assay: Antibacterial activity against methicillin-susceptible Staphylococcus aureus ATCC 25923 compound formulated with carboxymethylcellulose; format: functional, organism-based
# Escherichia coli [19] = assay: Antibacterial activity against Escherichia coli ATCC 25922 compound formulated with carboxymethylcellulose; format: functional, organism-based
# Pseudomonas aeruginosa [20] = assay: Antibacterial activity against Pseudomonas aeruginosa ATCC 10145 compound formulated with carboxymethylcellulose; format: functional, organism-based
# Bacillus subtilis = assay: Antibacterial activity against Bacillus subtilis ATCC 6051 compound formulated with carboxymethylcellulose; format: functional, organism-based
# HepG2 = assay: Cytotoxicity against human HepG2 cells after 24 hrs by MTT assay; format: cell-based; conditions: HepG2, 24 h
# HEK293 = assay: Cytotoxicity against HEK293 cells after 24 hrs by MTT assay; format: cell-based; conditions: Homo sapiens, HEK293, 24 h
structure (smiles),measurement,setting,value
Cc1cc(=O)n2nc(CC(=O)c3ccccc3)[nH]c2n1 [ESSRAMYCIN],solubility kinetic,[1],150 µg/mL
same,solubility thermodynamic at 72 h,[2],898 µg/mL
same,fraction unbound,[3],0.93
same,solubility kinetic,[4],150 µg/mL
same,solubility thermodynamic at 72 h,[5],175 µg/mL
Cc1cc(=O)n2nc(CC(=O)c3ccccc3)nc2[nH]1 [ESSRAMYCIN],inhibition,Staphylococcus aureus [6],inactive
same,inhibition,Enterococcus faecalis [7],inactive
same,inhibition,Escherichia coli [8],inactive
same,inhibition,Klebsiella pneumoniae [9],inactive
same,inhibition,Pseudomonas aeruginosa [10],inactive
same,inhibition,Acinetobacter baumannii [11],inactive
same,inhibition,Staphylococcus aureus [12],inactive
same,inhibition,Enterococcus faecalis [13],inactive
same,inhibition,Escherichia coli [14],inactive
same,inhibition,Klebsiella pneumoniae [15],inactive
same,inhibition,Pseudomonas aeruginosa [16],inactive
same,inhibition,Acinetobacter baumannii [17],inactive
same,inhibition,Staphylococcus aureus [18],inactive
same,inhibition,Escherichia coli [19],inactive
same,inhibition,Pseudomonas aeruginosa [20],inactive
same,inhibition,Bacillus subtilis,inactive
same,IC50,HepG2,> 200 µM
same,IC50,HEK293,> 200 µM
